A selection: hits, their analogues and other compounds. The true share with any hit is near 4.1%.
hERG protect: hERG rescue from dofetilide block, primary screen, cell-based, CHO-hERG, FluxOR thallium flux, dofetilide IC70; 310,000 tested, 0.51% active; dofetilide IC70 present; activation (rescue from dofetilide block), less the hit threshold, % at 10 µM; Voltage-gated inwardly rectifying potassium channel KCNH2 (Homo sapiens), Q12809;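 active = activation above the mean of controls blocked by dofetilide plus 5 SD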;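 note: thallium influx through hERG after potassium depolarization seen as dye fluorescence rise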
KCNQ1 inh: inhibitors of human KCNQ1 channel, primary screen, cell-based, thallium flux, high-throughput | AID 2642, 2010 | CHO-K1 KCNQ1, FluxOR thallium flux fluorescence; stronger effect = higher value | Potassium voltage-gated channel subfamily KQT member 1 (Homo sapiens), P51787 | B-score at 10 µM | 310,000 tested, 1.3% active;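 active = compounds whose thallium flux B-score, printed positive for inhibition, exceeds three library SD while starting fluorescence stays within three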;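 note: channel opened by potassium depolarization with thallium stimulus after 20 min compound exposure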
Target sequence (P51787 whole entry, looked up): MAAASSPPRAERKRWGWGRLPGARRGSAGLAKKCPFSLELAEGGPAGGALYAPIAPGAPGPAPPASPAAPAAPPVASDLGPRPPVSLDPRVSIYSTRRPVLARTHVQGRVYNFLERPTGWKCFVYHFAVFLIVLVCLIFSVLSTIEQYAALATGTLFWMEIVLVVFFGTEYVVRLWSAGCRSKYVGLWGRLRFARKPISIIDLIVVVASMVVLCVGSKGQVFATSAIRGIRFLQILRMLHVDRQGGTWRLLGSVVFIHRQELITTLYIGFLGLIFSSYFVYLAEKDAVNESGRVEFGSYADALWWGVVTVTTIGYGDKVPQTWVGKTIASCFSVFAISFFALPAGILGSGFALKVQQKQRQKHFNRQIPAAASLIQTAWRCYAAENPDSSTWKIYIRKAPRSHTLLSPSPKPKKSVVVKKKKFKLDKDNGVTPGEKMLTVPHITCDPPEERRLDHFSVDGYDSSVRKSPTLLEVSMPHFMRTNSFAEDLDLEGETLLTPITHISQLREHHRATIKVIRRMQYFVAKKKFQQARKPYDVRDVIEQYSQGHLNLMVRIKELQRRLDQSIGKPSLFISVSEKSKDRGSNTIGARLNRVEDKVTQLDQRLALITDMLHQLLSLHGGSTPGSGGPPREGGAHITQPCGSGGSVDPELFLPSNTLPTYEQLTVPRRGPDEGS
KCNK3 block: human KCNK3 channel inhibitors, primary screen, CHO cells, FluxOR thallium flux, B-score | Potassium channel subfamily K member 3 (Homo sapiens), O14649 | FluxOR fluorescence; stronger effect = lower value | B-score at 10 µM | 340,000 tested, 0.84% active;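 active = B-score under library mean minus 4 SD, starting fluorescence ratio at most library mean plus 5 SD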;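 note: more negative B-score means stronger inhibition of thallium flux through KCNK3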
KCNQ1 pot: potentiators or activators of KCNQ1 channel, primary screen, cell-based, thallium flux, high-throughput; Potassium voltage-gated channel subfamily KQT member 1 (Homo sapiens), P51787; CHO-K1 KCNQ1, thallium flux FluxOR fluorescence; stronger effect = higher value; AID 2648, 2010; 310,000 tested, 0.35% active; B-score at 10 µM;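 active = fluorescence ratio B-score, a plate-corrected score, at least three library SD, with initial intensity B-score within 5 SD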
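Material: CHO-K1 cells stably expressing KCNQ1. Medium: assay buffer for compound exposure, DMSO matched across wells. Reagent: K+/Tl+ depolarizing stimulus. Compound dosing: single-concentration screen. Times: 37 °C overnight plating, 90-min dark dye load, 20-min compound pretreatment. Technique: FluxOR Tl+ flux fluorescence.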
KCC2 mod: KCC2 cotransporter modulators, thallium flux, primary screen, cell-based, HEK293 KCC2, FluoZin-2 fluorescence, MLSMR | Solute carrier family 12 member 5 (Homo sapiens), Q9H2X9 | KCC2 cells, thallium flux FluoZin-2 fluorescence | B-score of Tl+ flux slope (higher = more flux/activation; lower = inhibition) at 10 µM | 190,000 tested, 2.2% active;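 active = thallium flux slope and its plate-corrected score both differing from the plate sample mean at a set confidence after two filtering rounds, in either direction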;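 note: slope of fluorescence scaled to starting intensity during 10 to 20 s after thallium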
KCNK9 block: KCNK9 potassium channel inhibitors, primary screen, HEK293 cells, thallium flux | 310,000 tested, 1.2% active | FluxOR thallium flux fluorescence; stronger effect = lower value | Potassium channel subfamily K member 9 (Homo sapiens), Q9NPC2 | B-score at 10 µM | AID 488922, 2010;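 active = ratio B-score over 3 SD below the library mean, with starting fluorescence within 5 SD of its mean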;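 note: negative B-score means less thallium flux so channel inhibition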
KCNK9 inh conf: KCNK9 potassium channel inhibitors, confirmation, HEK293 cells, thallium flux, duplicate. shares compounds with KCNK9 block. FluxOR thallium flux fluorescence. inhibition, % at 10 µM. 4,900 tested, 43% active. AID 492992, 2010;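 active = thallium signal inhibited by more than 5 SD of the compound-free buffer control wells, on both duplicate plates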;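 note: 0% = assay buffer control wells without compound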
Kir21 sel: mouse Kir2.1 channel inhibition, confirmation, selectivity assay for KCNK9 modulator project, cell-based, HEK293, thallium flux; AID 492993, 2010; 4,900 tested, 4% active; inhibition, % at 10 µM; Kir2.1 cells, FluxOR thallium flux fluorescence; shares compounds with KCNK9 block;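 active = thallium signal drop more than 5 SD beyond the mean of the no-compound control wells, seen in both duplicate plates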;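 note: signal is fluorescence rise after thallium addition divided by baseline fluorescence; plate controls were assay buffer only for no effect and full block by chlorpromazine control for full effect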
KCNK9 uninduced: thallium flux in non-induced HEK293 cells, confirmation, counter-screen for KCNK9 inhibitor project, cell-based, second counter screen, non-induced KCNK9-HEK293; 4,900 tested, 40% active; FluxOR thallium flux; shares compounds with KCNK9 block; inhibition, % at 10 µM; AID 492997, 2010;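 active = thallium signal drop beyond 5 SD of the untreated control mean, on both duplicate plates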;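 note: plate controls were buffer only IC0 wells for no effect and SID17386958 at its maximal inhibitory level for full effect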
Active calls of the source: *.

For Cc1ccc2c(c1)-c1c(ssc1=S)C(C)(C)N2C(=O)CSC1=NCCS1 the results were hERG protect -12, KCNQ1 inh inactive, KCNK3 block inactive, KCNQ1 pot inactive and KCNK9 block inactive.
C=CC(=O)N1c2ccccc2Sc2ccc(NC(=O)OCC)cc21 was read as hERG protect 0, KCNQ1 inh inactive, KCNK3 block inactive, KCNQ1 pot inactive, KCC2 mod -0.76 and KCNK9 block inactive.
For Cc1ccc2c(c1)N(C)/C(=C/c1cccc[n+]1C)S2 the results were hERG protect -27, KCNQ1 inh inactive, KCNK3 block inactive, KCNQ1 pot inactive and KCNK9 block inactive.
`COc1ccccc1C1=NC(c2ccc(F)cc2)N=C1C` (stereo not drawn) gave hERG protect -10, KCNQ1 inh inactive, KCNK3 block inactive, KCNQ1 pot inactive, KCC2 mod -2.2, KCNK9 block inactive, KCNK9 inh conf inactive, Kir21 sel inactive and KCNK9 uninduced inactive.
`O=C(NCc1cccs1)c1cc(-c2ccccc2)nn1CC1CC(c2cccc([N+](=O)[O-])c2)=NO1` (stereo not drawn) gave hERG protect -4, KCNQ1 inh inactive, KCNK3 block inactive, KCNQ1 pot inactive and KCNK9 block inactive.
`Cc1ccccc1C(=O)NC(=S)Nc1ccccc1C(F)(F)F` gave hERG protect -1, KCNQ1 inh inactive, KCNK3 block inactive, KCNQ1 pot inactive and KCNK9 block inactive.
CCOc1ccc(C(=O)Nc2ccc(N3CCN(C(C)=O)CC3)cc2)cc1[N+](=O)[O-] was read as hERG protect -8, KCNQ1 inh inactive, KCNK3 block inactive, KCNQ1 pot inactive, KCC2 mod 0.68 and KCNK9 block inactive.
Screening COP(=O)(OC)C(Nc1cc(Cl)cc(Cl)c1)c1cccc(O)c1 (stereo not drawn) returned hERG protect -12, KCNQ1 inh inactive, KCNK3 block inactive, KCNQ1 pot inactive, KCC2 mod 0.59 and KCNK9 block inactive.
Screening CC(C)C(=O)Nc1nc(-c2ccc3c(c2)CCN3C(=O)C2CC2)cs1 returned hERG protect -17, KCNQ1 inh inactive, KCNK3 block inactive, KCNQ1 pot inactive, KCNK9 block -8.9*, KCNK9 inh conf inactive, Kir21 sel inactive and KCNK9 uninduced inactive.
COCCCN1C(=O)c2ccc(C(=O)NCc3ccco3)cc2C1=O was read as hERG protect -6, KCNQ1 inh inactive, KCNK3 block inactive, KCNQ1 pot inactive and KCNK9 block inactive.
`CCC(NC(=O)c1cccc(Cn2cc([N+](=O)[O-])cn2)c1)c1ccc(C(C)C)cc1` (stereo not drawn) gave hERG protect -9, KCNQ1 inh inactive, KCNK3 block inactive, KCNQ1 pot inactive, KCC2 mod -0.3, KCNK9 block -14*, KCNK9 inh conf 62%*, Kir21 sel inactive and KCNK9 uninduced 42%*.

Screening data from PubChem.
